Source: ChEMBL document CHEMBL1145496 (Antimicrob Agents Chemother, 2007)
Converted amounts (≈) assume the structure as drawn.

Assays:
Type in all cases: functional
Enterococcus faecalis [1] = experiment: Antimicrobial activity against vancomycin A-resistant Enterococcus faecalis TX2784 isolate by agar dilution method
Procedure, shortened: (§1)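 Agar dilution MIC on Mueller-Hinton agar II per CLSI, standard inoculum 10⁴ CFU/spot; drug dissolved in 9.9% glacial acetic acid plus 1% DMSO. Control strains E. faecalis ATCC 29212, S. aureus ATCC 29213, E. coli 25922.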

Enterococcus faecalis [2] = experiment: Antimicrobial activity against vancomycin B-resistant Enterococcus faecalis TX2484 isolate by agar dilution method; procedure, shortened: as §1
Enterococcus faecalis [3] = experiment: Antimicrobial activity against beta-lactamase producing Enterococcus faecalis TX0630 isolate by agar dilution method; procedure, shortened: as §1
Enterococcus faecalis [4] = experiment: Antimicrobial activity against beta-lactamase producing vancomycin-resistant Enterococcus faecalis TX0921 isolate at 10^4 CFU/spot; procedure, shortened: as §1
Enterococcus faecalis [5] = experiment: Antimicrobial activity against beta-lactamase producing vancomycin-resistant Enterococcus faecalis isolates by agar dilution method; procedure, shortened: as §1
Enterococcus faecalis [6] = experiment: Antimicrobial activity against beta-lactamase producing vancomycin-resistant Enterococcus faecalis TX0614 isolate at 10^4 CFU/spot; procedure, shortened: as §1
Enterococcus faecalis [7] = experiment: Antimicrobial activity against beta-lactamase producing vancomycin-resistant Enterococcus faecalis TX0614 isolate at 10^7 […]
Procedure, shortened: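 High-inoculum MIC by broth dilution in Mueller-Hinton broth at 10⁷ CFU/ml (per ml in broth, not per spot).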

Enterococcus faecalis [8] = experiment: Bactericidal activity against vancomycin B-resistant Enterococcus faecalis TX2484 isolate assessed as decrease in viable count after 24 hrs
Procedure, shortened: (§2)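 Time-kill in 20 ml BHI broth, starting inoculum 10⁷ CFU/ml from overnight culture. Viable counts at 0, 4 and 24 h by plating on BHI agar after centrifuging 1-ml samples and resuspending in 0.9% saline to remove carryover. Detection limit 10 CFU/ml. Bactericidal = ≥3-log₁₀ CFU/ml drop over 0–24 h. Two to four runs per strain.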

Enterococcus faecalis [9] = experiment: Antimicrobial activity against Enterococcus faecalis TX0645 isolate at 10^4 CFU/spot; procedure, shortened: as §1
Enterococcus faecalis [10] = experiment: Antimicrobial activity against beta-lactamase producing Enterococcus faecalis TX0630 isolate at 10^4 CFU/spot
Procedure, shortened: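 Agar dilution MIC on Mueller-Hinton agar II following CLSI recommendations, with a standard inoculum of 10⁴ CFU/spot. Drug was diluted in 9.9% glacial acetic acid plus 1% DMSO. Control strains were E. faecalis ATCC 29212, S. aureus ATCC 29213 and E. coli 25922. Isolates were recovered from −80°C frozen stocks.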

Enterococcus faecalis [11] = experiment: Antimicrobial activity against beta-lactamase producing vancomycin-resistant Enterococcus faecalis TX0638 isolate at 10^4 CFU/spot; procedure, shortened: as §1
Enterococcus faecalis [12] = experiment: Bactericidal activity against vancomycin A-resistant Enterococcus faecalis TX2784 isolate assessed as decrease in viable count after 24 hrs; procedure, shortened: as §2
Enterococcus faecalis [13] = experiment: Antimicrobial activity against beta-lactamase producing Enterococcus faecalis TX5070 isolate by agar dilution method
Procedure, shortened: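 Starting inoculum was 10⁴ CFU/spot, and E. faecalis ATCC 29212 served as control. Drug was diluted in 9.9% glacial acetic acid plus 1% DMSO.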

Compound	MIC (Enterococcus faecalis [1])	MIC (Enterococcus faecalis [2])	MIC (Enterococcus faecalis [3])	MIC (Enterococcus faecalis [4])	MIC50 (Enterococcus faecalis [5])	MIC90 (Enterococcus faecalis [5])	MIC (Enterococcus faecalis [6])	MIC (Enterococcus faecalis [7])	log10CFU/ml (Enterococcus faecalis [8])	MIC (Enterococcus faecalis [9])	MIC (Enterococcus faecalis [10])	MIC (Enterococcus faecalis [11])	log10CFU/ml (Enterococcus faecalis [12])	MIC (Enterococcus faecalis [13])
CC1(C)S[C@@H]2[C@H](NC(=O)[C@H](N)c3ccccc3)C(=O)N2[C@H]1C(=O)O [AMPICILLIN]	0.5 µg/mL (≈ 1.43 µM)	0.5 µg/mL (≈ 1.43 µM)	1 µg/mL (≈ 2.86 µM)	–	–	–	–	–	–	–	–	–	–	–
Nc1nc(/C(=N/O)C(=O)N[C@@H]2C(=O)N3C(C(=O)O)=C(/C=C4\CCN([C@@H]5CCNC5)C4=O)CS[C@H]23)ns1 [CEFTOBIPROLE]	0.25 µg/mL (≈ 0.468 µM)	0.5 µg/mL (≈ 0.935 µM)	0.25 µg/mL (≈ 0.468 µM)	0.25 µg/mL (≈ 0.468 µM)	0.25 µg/mL (≈ 0.468 µM)	1 µg/mL (≈ 1.87 µM)	1 µg/mL (≈ 1.87 µM)	2 µg/mL (≈ 3.74 µM)	>3	0.25 µg/mL (≈ 0.468 µM)	0.125 µg/mL (≈ 0.234 µM)	0.25 µg/mL (≈ 0.468 µM)	>3	0.125 µg/mL (≈ 0.234 µM)
CN[C@H](CC(C)C)C(=O)N[C@H]1C(=O)N[C@@H](CC(N)=O)C(=O)N[C@H]2C(=O)N[C@H]3C(=O)N[C@H](C(=O)N[C@H](C(=O)O)c4cc(O)cc(O)c4-c4cc3ccc4O)[C@H](O)c3ccc(c(Cl)c3)Oc3cc2cc(c3O[C@@H]2O[C@H](CO)[C@@H](O)[C@H](O)[C@H]2O[C@H]2C[C@](C)(N)[C@H](O)[C@H](C)O2)Oc2ccc(cc2Cl)[C@H]1O [VANCOMYCIN]	> 256 µg/mL	> 256 µg/mL	0.5 µg/mL (≈ 0.345 µM)	–	–	–	–	–	–	–	–	–	–	8 µg/mL (≈ 5.52 µM)
